Screening data (PubChem)
In the library only some 2.2% were active in any assay of this set; here they are far more common.
697 NFkB inh: inhibitors of the PMA/ionomycin-induced NF-kB reporter in 697 B cells; 697 B-cell NF-kB luciferase reporter, 16 h; inhibition, % at 4 µM; hit rate 0.33% among 330,000; in the data active means inhibition above about 35%
FGF22 binding: FGF22 (human) thermal shift binding; hit rate 1.5% among 340,000; recombinant FGF22 thermal shift, SYPRO orange fluorescence; percent of sucrose octasulfate shift, DMSO zero; activity (Tm shift, normalised), % at 9.99 µM; Q9HCT0;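 active means mean Tm shift, scaled 0 neutral to 100 positive control, at about 1.3% or above, every replicate too, limit read from the data; inconclusive means no clear call, values can overlap the other calls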
Target sequence (Q9HCT0 whole entry, looked up): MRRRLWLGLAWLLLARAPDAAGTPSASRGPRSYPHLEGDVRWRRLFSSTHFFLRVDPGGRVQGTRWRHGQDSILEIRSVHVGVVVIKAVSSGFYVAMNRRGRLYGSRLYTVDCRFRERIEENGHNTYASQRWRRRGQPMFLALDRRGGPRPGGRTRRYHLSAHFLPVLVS
miR-122 sensor: inhibitors of miR-122 in Huh7 cells | Huh7 miR-122 Renilla luciferase sensor, 48 h; neutral wells = 0, positive control = 100 | activation (reporter increase), % at 12.5 µM | hit rate 0.3% among 340,000;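 active means mean replicate activation score at least 90 and every replicate individually at or above 90; inconclusive means only one of the two criteria met; inactive means neither criterion met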;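 further: higher luciferase means less miR-122 activity so hits act as miR-122 inhibitors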
NR2E3 ag-1: activates human photoreceptor nuclear receptor NR2E3; inhibition of corepressor binding, % at 4.78 µM; GST-NR2E3/biotin-RetCOR TR-FRET, 1536-well; hit rate 0.12% among 320,000; Q9Y5X4;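 active means percent inhibition above the cutoff of mean plus 3 SD of all tested compounds, set per screening campaign, cut at about 20% in these data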;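 further: 0% = DMSO wells and 100% = biotin wells as full block of FRET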
Target sequence (Q9Y5X4 whole entry, looked up): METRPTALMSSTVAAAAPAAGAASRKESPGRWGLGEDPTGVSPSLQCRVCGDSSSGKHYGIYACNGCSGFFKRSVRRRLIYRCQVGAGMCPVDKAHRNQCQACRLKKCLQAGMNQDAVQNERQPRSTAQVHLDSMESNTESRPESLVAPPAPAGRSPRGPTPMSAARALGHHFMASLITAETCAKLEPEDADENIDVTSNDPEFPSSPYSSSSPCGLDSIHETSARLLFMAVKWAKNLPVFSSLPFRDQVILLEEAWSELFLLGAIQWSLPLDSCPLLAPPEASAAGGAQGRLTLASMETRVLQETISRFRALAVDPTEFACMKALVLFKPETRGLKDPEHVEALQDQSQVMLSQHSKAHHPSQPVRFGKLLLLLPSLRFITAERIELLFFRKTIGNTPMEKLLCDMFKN
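system = GST-tagged NR2E3 plus biotinylated RetCOR corepressor | input = 1.35 nM GST-NR2E3 | also added = 7 nM biotin-RetCOR | schedule = 5 h incubation at 4 °C | measured by = TR-FRET with europium anti-GST and streptavidin-D2, 340 nm excitation | read-out = percent loss of FRET ratio relative to control wells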
NR2E3 ag-2: human photoreceptor-specific nuclear receptor agonism | inhibition of corepressor binding, % at 3.98 µM | Q9Y5X4 | CHO-S Gal4-NCOR/VP16-NR2E3 two-hybrid, luciferase | AID 602229 | hit rate 0.35% among 360,000;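 active means inhibition above the mean of all tested compounds plus 3 SD, cut at about 70% in these data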;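 further: 0% = DMSO with NR2E3 transfected cells and 100% = cells lacking NR2E3 construct; higher means lower luciferase signal from less NR2E3 corepressor binding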
Jurkat NFkB inh: inhibitors of the PMA/ionomycin-induced NF-kB reporter in Jurkat cells; PMA/ionomycin-induced NF-kB luciferase reporter, luminescence; inhibition, % at 4 µM; hit rate 0.53% among 330,000; in the data active means inhibition above about 50%
Jurkat NFkB conf: inhibitors of the PMA/ionomycin-induced NF-kB reporter in Jurkat cells, retest; shares compounds with Jurkat NFkB inh; Jurkat NF-kB luciferase, 16 h; inhibition, % at 4 µM; hit rate 27% among 2,700; AID 435020;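 active means inhibition reaching about 45% at 4 µM in either replicate, limit read from the data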;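 further: plate controls were PMA/ionomycin stimulated DMSO wells for no effect and unstimulated DMSO wells for full effect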
Starred values were filed as active, the others as inactive; ? = inconclusive; . = no result given; [ ] = dose if it differs, or a comment.

SMILES | 697 NFkB inh | FGF22 binding | miR-122 sensor | NR2E3 ag-1 | NR2E3 ag-2 | Jurkat NFkB inh | Jurkat NFkB conf
C[C@H](CO)N1C[C@H](C)[C@@H](CN(C)Cc2ccc(C(=O)Nc3ccccc3N)cc2)Oc2ccc(NC(=O)Nc3ccc(C(F)(F)F)cc3)cc2C1=O | . | 0 | -3[16.7 µM] | . | . | . | .
O=C(Cc1ccc(N2CCNC2=O)cc1)N1CCCC(Nc2cccc(F)c2)C1 (stereo not given) | -53 | 0 | 27 | 8 | -2 | 59* | 14
CCNC(=O)C[C@H]1CC[C@H]2[C@@H](COc3ccc(NC(=O)NC(C)C)cc3C(=O)N2C)O1 | . | . | 0[16.7 µM] | . | . | . | .
CC(CCc1ccccc1)NC(=O)COC(=O)C12CC3CC(CC(Br)(C3)C1)C2 (stereo not given) | 19 | . | 30 | -4 | -6 | 11 | .
COc1ccc(S(=O)(=O)Nc2ccc3c(c2)C(=O)N([C@H](C)CO)C[C@H](C)[C@@H](CN(C)Cc2ccc(Cl)c(Cl)c2)OCCCC[C@@H](C)O3)cc1 | . | -1 | . | . | . | . | .
Cc1noc(C)c1NC(=O)N(C)C[C@@H]1Oc2ccc(NS(=O)(=O)c3ccc(Cl)cc3)cc2C(=O)N([C@@H](C)CO)C[C@@H]1C | . | 0 | -1[16.7 µM] | . | . | . | .
CSc1nc(Oc2ccc3ccccc3c2)c2sccc2n1 | -34 | . | 17 | -2 | -96 | 64* | 31
CCCNC(=O)N(C)C[C@@H]1Oc2cc(-c3cncnc3)ccc2S(=O)(=O)N([C@H](C)CO)C[C@@H]1C | . | 0 | 0[16.7 µM] | . | . | . | .
O=C(CN1CCCCCCC1)NC(=O)NC1CCCCC1 | 6 | 0 | . | 1 | 2 | 3 | .
CCOc1cc(S(=O)(=O)N2CC=C(c3ccc(F)cc3)CC2)c(OCC)cc1-n1cnnn1 | -61 | . | 7 | -1 | -5 | 56* | 23
COc1ccc(NC(=O)N(C)C[C@H]2OCCCC[C@H](C)Oc3ccc(NS(=O)(=O)c4ccc(C)cc4)cc3C(=O)N([C@@H](C)CO)C[C@H]2C)cc1 | . | . | -1[16.7 µM] | . | . | . | .
Cc1noc(C)c1COc1ccc(C(=O)NNC(=O)c2ccccc2F)cc1 | -50 | . | . | 2 | -73 | 56* | 45
CCCCC(=NCCc1c(C)[nH]c2ccc(OC)cc12)C1=C(O)CC(c2ccccc2)CC1=O (stereo not given) | -56 | 41 | . | -4 | -52 | 69* | 13
COc1cc(/C=C2/SC(=Nc3ccc(O)cc3)NC2=O)ccc1O | -83 | . | . | -2 | -54 | 59* | 39
Cc1cccc(S(=O)(=O)c2c(N)n(Cc3ccco3)c3nc4ccccc4nc23)c1 | 11 | . | 64 | -1 | 32 | 28 | .
Clc1ccccc1/C=N/NC1=Nc2cccc3cccc1c23 | -163 | 0 | . | -3 | -118 | -163 | -86
COc1ccc(S(=O)(=O)N2CCC(C)CC2)cc1OC | 0 | -1 | 1 | 2 | 3 | 0 | .
C[C@H](CO)N1C[C@H](C)[C@@H](CN(C)C)Oc2ncc(-c3ccccc3)cc2C1=O | . | 0 | 6[16.7 µM] | . | . | . | .
COc1cc(C2C3=C(Nc4ncnn42)c2ccccc2CC3)cc(OC)c1OC (stereo not given) | 4 | . | 75 | -2 | 5 | 75* | 61*
Cc1ccc(-c2cc(-c3ccccc3)no2)c(O)c1 | . | . | -2 | -4 | -119 | . | .
CC(C)n1c(CN(C)Cc2ccccc2)nc2c1c(=O)n(C)c(=O)n2C | 0 | 0 | . | 2 | . | 57* | 53*
Cc1cccn2cc(-c3cc4ccccc4oc3=O)nc12 | -205 | 43* | 3 | 3 | -99 | -152 | -81
CCCOc1cccc(C2C(C(=O)c3ccco3)=C(O)C(=O)N2CCCn2ccnc2)c1 (stereo not given) | 14 | 0 | -13 | 5 | -1 | 1 | .
C[C@@H]1C=CC(=O)O[C@@H]1c1ccc(Cl)cc1 | -33 | 0 | . | 2 | . | 96* | 97*
CN(c1ccccc1)S(=O)(=O)c1cccc(NC(=O)c2ccc(Cl)c([N+](=O)[O-])c2)c1 | -5 | 0 | . | . | 7 | 63* | 10
SMILES | 697 NFkB inh | FGF22 binding | miR-122 sensor | NR2E3 ag-1 | NR2E3 ag-2 | Jurkat NFkB inh | Jurkat NFkB conf
CC(C)(CC(=O)O)CC(=O)N1CCN(c2nc3ccc(Cl)cc3s2)CC1 | -8 | . | . | -1 | 14 | -21 | .
COc1cccc(CN(C)C(=O)c2ccc(OCC(=O)Nc3cccc(C(F)(F)F)c3)c(OC)c2)c1 | -35 | . | . | -4 | 5 | 56* | 62*
Cc1cccc(NC(=O)c2ccc(S(=O)(=O)NCc3cccnc3)cc2)c1C | 2 | 0 | . | 1 | -19 | 6 | .
COc1ccc(NC(=O)Nc2ccc3c(c2)CC(=O)N([C@H](C)CO)C[C@H](C)[C@@H](CN(C)C(=O)Nc2c(C)noc2C)O3)cc1 | . | 0 | 5[16.7 µM] | . | . | . | .
OC(CN1C2=NCCN2c2ccccc21)c1ccc2c(c1)OCO2 (stereo not given) | -1 | . | -14 | 2 | 9 | 63* | 12
Cc1cccc(S(=O)(=O)N2C[C@@H](O)COC[C@H]3O[C@H](CC(=O)NCCCN4CCOCC4)CC[C@@H]32)c1 | . | 0 | 12[16.7 µM] | . | . | . | .
COc1ccccc1S(=O)(=O)N1C[C@H](O)COC[C@@H]2O[C@H](CC(=O)O)CC[C@H]21 | . | 0 | -1[16.7 µM] | . | . | . | .
C[C@@H]1CN([C@@H](C)CO)C(=O)c2cc(NC(=O)C3CCCCC3)ccc2O[C@@H](C)CCCCO[C@H]1CN(C)CC1CCCCC1 | . | -1 | 2[16.7 µM] | . | . | . | .
CC=Cc1ccc2n(c1=O)C[C@H]1[C@H](CO)[C@@H](C(=O)NCC)N(Cc3cocn3)[C@@H]21 (mixture of isomers) | . | 0 | 1[16.7 µM] | . | . | . | .
COc1ccc(-c2nc3c(Br)c(N)c(Br)cc3o2)cc1 | -145 | 0 | 19 | 1 | -124 | -181 | -113
Cc1ccc(C(=O)NN(C)c2nc3ccccc3nc2C(F)(F)F)cc1 | -43 | . | -8 | -1 | -49 | 56* | 33
CS(=O)(=O)c1ccc(Sc2nc3ccccc3s2)c([N+](=O)[O-])c1 | -24 | . | 4 | -1 | -10 | 94* | 58*
CCNc1nc(N)nc(-c2cc(Cl)ccc2O)n1 | -228 | . | 1 | -2 | -52 | -143 | .
CCOc1ccccc1-n1c(CN2CCN(C(=O)c3ccco3)CC2)nc2ccccc2c1=O | -29 | . | . | 4 | -11 | 95* | 24
COc1ccc(CCN2C(=O)C(Oc3ccccc3C)C2c2ccc3c(c2)OCO3)cc1 (stereo not given) | -16 | 0 | 14 | 3 | -7 | 2 | .
O=C(c1ccc(CS(=O)c2ccccc2Cl)o1)N1CCN(c2ccccn2)CC1 (stereo not given) | -43 | 0 | 65 | -4 | -22 | 52* | 48
NC1=NC[C@H](c2ccccc2)N1CCc1cc(C(F)(F)F)cc(C(F)(F)F)c1 | -17 | 0 | -14 | -1 | 6 | 71* | 13
COc1ccc(C(=O)CN2Cc3ccccc3C2=N)cc1 | -202 | 0 | . | -1 | -158 | -157 | -76
O=C(N/N=C/c1ccc(Cl)cc1)c1cc(-c2cccnc2)nc2ccccc12 | -42 | 0 | . | -3 | -6 | 66* | 15
CN(C)c1ccc(-c2nn3c(-c4ccccc4Cl)nnc3s2)cc1 | 25 | . | 40 | -2 | 30 | 75* | 63*
CCCN1CCC(=NNc2ccc(S(=O)(=O)N(CC)CC)cc2[N+](=O)[O-])CC1 | -12 | 0 | . | 3 | -22 | 59* | -7
